Screens (PubChem BioAssay)
OX1R antag-1: antagonists of human orexin 1 receptor (OX1R) | OX1R-expressing cells, FRET antagonist read-out | inhibition, % at 6.6 µM | actives 1.8% (n = 330,000); in the data active = inhibition mostly above about 38%, no sharp cut-off; inactive = mostly below about 40%;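 also: 0% = agonist challenge alone and 100% = reference antagonist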
TAAR1 antagonist: human TAAR1 antagonism. AID 624466. inhibition, % at 3 µM. CHO RD-HGA16 TAAR1, Fluo-8 calcium fluorescence, antagonist. actives 1.5% (n = 360,000);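 active = inhibition above a per-plate cutoff, the mean inhibition of test compounds on that plate plus 3 SD, cut at about 49% in these data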;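 also: 0% = DMSO plus EC80 beta-PEA response and 100% = DMSO alone without agonist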
Target sequence (Q96RJ0 whole entry, looked up): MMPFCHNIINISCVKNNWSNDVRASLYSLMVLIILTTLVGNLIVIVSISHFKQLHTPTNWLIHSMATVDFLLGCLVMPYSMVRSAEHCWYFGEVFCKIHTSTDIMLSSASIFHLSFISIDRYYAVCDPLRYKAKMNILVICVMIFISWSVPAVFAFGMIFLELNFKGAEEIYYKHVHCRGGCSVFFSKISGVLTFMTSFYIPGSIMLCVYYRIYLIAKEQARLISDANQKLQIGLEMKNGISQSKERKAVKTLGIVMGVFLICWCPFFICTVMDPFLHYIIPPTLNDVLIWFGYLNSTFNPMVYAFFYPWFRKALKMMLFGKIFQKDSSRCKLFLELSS
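Test system: hTAAR1-expressing CHO RD-HGA16 cells, Gα16-coupled; Probe or stimulus: EC80 β-phenethylamine stimulus; Compound dosing: single nominal final test compound concentration of 3 µM; Timing: 140 s kinetic read after compound, 140 s after agonist; Signal: Fluo-8 calcium-sensitive fluorescence; Measure: % inhibition of agonist calcium response; Controls: DMSO and EC80 PEA controls.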
GalR3 antagonist: human GalR3 antagonism; HEK293 GalR3-CNG cAMP membrane potential fluorescence; galR3 body fused to GalR1 C-terminus; inhibition, % at 3 µM; actives 0.44% (n = 360,000);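 active = inhibition above the screen-wide average plus 3 SD, cut at about 13% in these data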;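 also: forskolin and galanin both at EC90 stimulate the cells; cAMP rise reported by CNG channel membrane potential dye signal; 0% = forskolin plus galanin with DMSO and 100% = forskolin alone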
Target sequence (O60755 1-299 limits assumed): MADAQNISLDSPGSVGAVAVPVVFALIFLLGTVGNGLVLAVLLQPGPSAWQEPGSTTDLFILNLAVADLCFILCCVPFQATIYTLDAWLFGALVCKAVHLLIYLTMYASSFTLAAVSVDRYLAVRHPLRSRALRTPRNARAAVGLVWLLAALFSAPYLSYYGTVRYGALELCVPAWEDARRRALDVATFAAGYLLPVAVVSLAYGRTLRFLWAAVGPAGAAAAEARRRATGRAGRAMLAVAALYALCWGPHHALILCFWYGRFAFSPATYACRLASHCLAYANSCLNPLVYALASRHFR
CHO parental Ca: counter-screen for OX1R antagonists: effect in parental CHO cells | AID 463079 | parental CHO-K1, ATP-induced calcium, Fluo-8 fluorescence | inhibition, % at 5.6 µM | actives 0.63% (n = 330,000);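 active = inhibition above that plate's mean sample inhibition plus 3 SD, cut at about 26% in these data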;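 also: 0% = ATP-challenged DMSO wells and 100% = DMSO wells without ATP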
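Test system: untransfected parental CHO cell line; also added: ATP stimulus; dosing: 5.6 µM, single dose; signal: calcium-sensitive Fluo-8 fluorescence; measure: percent inhibition of ATP-evoked calcium rise, normalized to controls; benchmarks: low control ATP plus DMSO, high control DMSO only; replication: one well per compound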
OX1R antag-2: human HCRTR1 antagonism. CHO/OX1R cells, Fluo-8 calcium fluorescence, orexin A. inhibition, % at 5 µM. actives 0.43% (n = 330,000). AID 434989;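 active = inhibition above its plate's threshold, mean inhibition of all tested compounds on the plate plus 3 SD, cut at about 37% in these data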;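 also: 0% = orexin A challenge wells and 100% = SB-334867-A antagonist wells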
TAAR1 ag: agonists of human TAAR1 | AID 624467 | activation, % at 3 µM | Q96RJ0 | CHO RD-HGA16 TAAR1, Fluo-8 calcium fluorescence; vehicle wells 0%, saturating PEA agonist 100% | actives 0.99% (n = 360,000);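 active = activation above the mean activation of all test compounds in the run plus 3 SD, cut at about 38% in these data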
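Signal – calcium-sensitive Fluo-8 signal, excitation 470-495, emission 515-575 nm · System – RD-HGA16 (CHO) cells co-expressing Gα16 and hTAAR1 · Incubation – 17-24 h seeding, 75 min 37 °C dye, 30 min RT · Compound dosing – 3 µM single concentration · Repeats – no replicates (n 1)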
nonsel antag count: nonselective antagonist in TAAR1 antagonist counter-screen. AID 651780. actives 77% (n = 2,400). shares compounds with TAAR1 antagonist. counterscreen cell line, calcium fluorescence, antagonist mode. inhibition, % at 3 µM; in the data active = inhibition above about 22%;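 also: CHO-Ga16 host cells stimulated with ATP at an EC80 level; 0% = agonist EC80 plus vehicle and 100% = vehicle without agonist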
TAAR1 antag conf: confirmation of human TAAR1 antagonists. shares compounds with TAAR1 antagonist. TAAR1-expressing cells, fluorescence antagonist read-out. inhibition, % at 3 µM. actives 40% (n = 2,400); in the data active = inhibition above about 49%;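 also: CHO-Ga16 host cells challenged with agonist PEA near its EC80; 0% = agonist at EC80 plus vehicle and 100% = vehicle with no agonist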
Ga16 nonsel ag: nonselective Ga16 agonist in TAAR1 antagonist counter-screen; shares compounds with TAAR1 antagonist; Ga16-expressing cells, calcium fluorescence, agonist counterscreen; activation, % at 3 µM; actives 18% (n = 2,400); AID 651953; in the data active = activation above about 12%;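 also: 0% = vehicle wells and 100% = saturating stimulus response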
TAAR1 ag count: TAAR1 agonism, antagonist counter-screen. shares compounds with TAAR1 antagonist. hTAAR1 cell line, fluorescence activation, agonist mode. activation, % at 3 µM. actives 2% (n = 2,400); in the data active = activation above about 37%;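 also: CHO cells stably expressing TAAR1 with calcium dye readout; 0% = DMSO vehicle and 100% = full agonist response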
Starred values were filed as active, the others as inactive; . = no result shown. This is a sample that favours compounds with a hit; in the whole collection about 4.2% have one here.

SMILES	OX1R antag-1	TAAR1 antagonist	GalR3 antagonist	CHO parental Ca	OX1R antag-2	TAAR1 ag	nonsel antag count	TAAR1 antag conf	Ga16 nonsel ag	TAAR1 ag count
COC(=O)CNC(c1ccccc1)c1cc(C)ccc1NC(=O)c1cccc(Cl)c1 (stereo not drawn)	16.0	66.7*	-6.9	-25.1	-32.2	0.4	22.8*	46.7	3.4	8.7
COc1ccc(OC)c(NC(=O)CN(C)CC(=O)Nc2ccccc2Cl)c1	12.9	-11.2	-5.0	-14.8	-14.4	3.7	.	.	.	.
CC(=O)c1ccccc1OCc1ccc(S(=O)(=O)Cc2ccccc2)cc1	-1.3	74.4*	-6.8	-9.7	-10.9	12.5	29.7*	42.0	8.9	15.0
Cc1cc(CNC(=O)c2cc(-c3ccccc3)nc3ccccc23)nn1C	17.2	51.9*	6.4	-14.7	-21.8	7.7	23.6*	43.1	10.3	9.1
Cn1c2ccccc2c(=O)c2ccc(C#CC3(O)CCCCC3)cc21	50.8	70.7*	-6.8	-12.7	-2.1	20.4	38.1*	54.7*	11.0	8.8
O=C(OCn1ncc(Cl)c(Cl)c1=O)c1ccc(C(F)(F)F)cc1	.	66.4*	-3.5	.	.	12.7	35.2*	39.5	6.3	7.5
COc1ccc(-c2nc3c(c(=O)n(C)c(=O)n3C)n2CC2CC(c3ccccc3)=NO2)cc1OC (stereo not drawn)	30.7	61.8*	-2.5	-6.9	-24.3	24.6	29.6*	49.9*	9.6	11.1
COc1ccc(C(C(=O)NCC2CCCO2)N(Cc2cccs2)C(=O)c2snc(C(N)=O)c2N)cc1OC (stereo not drawn)	16.1	54.6*	-6.8	-19.2	-19.7	22.8	24.9*	43.7	8.8	15.0
O=C(O)CCNS(=O)(=O)c1ccc2c(c1)Cc1ccccc1-2	25.3	-4.8	-0.9	0.3	-6.5	1.4	.	.	.	.
O=C(CN1CCN(c2ncc(C(F)(F)F)cc2Cl)CC1)N1CCN(c2ncc(C(F)(F)F)cc2Cl)CC1	26.9	11.6	-7.2	-14.8	-25.2	3.5	.	.	.	.
C=CCOc1ccc(-c2nc3c(c(=O)[nH]c(=O)n3Cc3ccccc3)n2CCCOC)cc1	16.3	-11.9	-7.6	-6.0	-20.0	5.0	.	.	.	.
COc1ccccc1CNC(=O)c1cc(-c2cccnc2)nc2ccccc12	15.4	73.9*	5.4	-14.8	-34.3	15.4	22.8*	39.2	10.2	13.5
COc1ccc(C2=NOC(Cn3nc(C(=O)NCc4cccc(Br)c4)cc3-c3ccccc3)C2)cc1 (stereo not drawn)	17.2	56.5*	-4.0	5.2	11.7	11.7	29.7*	36.2	6.3	2.5
O=S(=O)(c1ccccc1Br)N(Cc1ccccc1)CC(O)COCc1ccccc1 (stereo not drawn)	36.2*	58.9*	-1.1	-16.2	41.1	4.8	12.8	18.4	3.2	6.5
CN(CC(=O)Nc1ccc(F)cc1)C(=O)c1cc(-c2cccs2)nn1-c1ccccc1	.	69.1*	1.7	.	.	6.3	27.7*	44.8	6.1	7.6
O=C(CSc1ccc(Cl)cc1)N1CCN(c2c(Cl)cccc2[N+](=O)[O-])CC1	22.7	65.2*	-2.4	-16.9	-1.9	4.9	25.0*	38.1	3.1	-2.4
CCCOC(c1ccccc1)(c1ccc(C(F)(F)F)cc1)C(Oc1nc(C)cc(C)n1)C(=O)O (stereo not drawn)	10.2	-3.8	-6.0	-8.2	-5.1	25.4	.	.	.	.
O=C(COC(=O)CNS(=O)(=O)/C=C/c1ccccc1)Nc1cccc2ccccc12	5.5	-12.0	-4.8	2.4	-22.2	4.9	.	.	.	.
C/C(CC(=O)NCc1ccco1)=N\NC(=O)Cc1ccccc1	26.6	0.5	-3.1	-2.6	-16.8	1.9	.	.	.	.
Cc1cccc(Cn2nc(C(C)(C)C)cc2C(=O)Nc2ccc(F)cc2)c1	64.0	69.9*	-3.9	4.6	17.0	4.7	30.9*	48.5	2.6	6.5
Cc1n[nH]c(C)c1CCc1nc2c3ccccc3nc(SCC(=O)Nc3ccccc3F)n2n1	28.3	61.3*	8.0	-20.1	-20.7	8.7	22.6*	37.3	8.5	10.1
Cc1cc2c(c(=O)n1Cc1ccccn1)C(c1ccc3c(c1)OCO3)C(C#N)=C(N)O2 (stereo not drawn)	7.9	106.0*	-3.9	-4.4	-10.4	4.9	10.3	11.7	4.4	0.9
Cc1nc(C(=O)Nc2ccccc2Cl)cc2c1[nH]c1ccccc12	23.1	8.2	-6.1	4.9	7.4	4.6	.	.	.	.
CSc1cccc(NC(=O)N2CCc3ccc(NC(=O)c4ccccn4)cc3C2)c1	19.9	61.8*	0.5	-15.9	-13.4	5.4	39.8*	44.9	9.2	5.2
O=C(Nc1ccc([N+](=O)[O-])cc1NC(=O)c1ccccc1)c1ccccc1	.	57.2*	-1.2	.	.	6.4	32.1*	43.5	7.1	6.6
SMILES	OX1R antag-1	TAAR1 antagonist	GalR3 antagonist	CHO parental Ca	OX1R antag-2	TAAR1 ag	nonsel antag count	TAAR1 antag conf	Ga16 nonsel ag	TAAR1 ag count
N#CSC(c1ccccc1)c1nc2ccccc2[nH]c1=O (stereo not drawn)	11.6	-5.5	-8.5	-19.1	-13.2	-1.5	.	.	.	.
O=C(COC(=O)c1ccc([N+](=O)[O-])s1)Nc1ccc(Cl)cn1	35.3	9.9	-0.7	-6.9	-3.9	4.4	.	.	.	.
O=C(CSc1ccccc1C(=O)NCc1ccccc1)NC1CCCCCCC1	3.9	54.5*	-8.4	-26.9	-20.3	12.5	18.0	30.9	6.1	2.5
O=C1NC(=S)SC1=Cc1ccc2c(c1)OCO2	.	-9.8	-3.9	.	.	1.8	.	.	.	.
CCn1ncc([N+](=O)[O-])c1C(=O)Nc1c(C)cccc1C	.	-6.3	-9.0	.	.	0.7	.	.	.	.
OC(c1nc2ccccc2[nH]1)C(O)c1nc2ccccc2[nH]1 (stereo not drawn)	-7.9	-12.6	-5.9	-16.4	-18.5	5.3	.	.	.	.
O=c1c(O)c(-c2ccccc2)oc2ccccc12	.	-4.5	-7.0	.	.	14.6	.	.	.	.
CC1=NN2C(=N)/C(=C\c3cc(C)n(-c4ccccc4)c3C)C(=O)N=C2S1	-2.7	4.7	-3.6	-8.7	-30.3	-0.7	.	.	.	.
